Data: ChEMBL document CHEMBL2321808, “Synthesis and preliminary evaluation in tumor bearing mice of new (18)F-labeled arylsulfone matrix metalloproteinase inhibitors as tracers for positron emission tomography” (J Med Chem, 2013)
pIC50, pKd: −log10 of the molar value. Each block holds one compound with its values, some of them ahead of it. Active and inactive are the calls of the source. The calls are words filed in the database; no cut-off is given here.

How the values were obtained:
[1] = Drug uptake in small tumor in CD1 nude mouse xenografted with human U87MG cells assessed as uniform distribution at 7.4 MBq after 45 mins by PET imaging analysis; type: ADME, Neoplasm, U-87MG ATCC; details: in vivo, 0.75 h
[2] = Drug uptake in large tumor in CD1 nude mouse xenografted with human U87MG cells assessed as accumulation within the rim at 7.4 MBq after 45 mins by PET imaging analysis; type: ADME, Neoplasm, U-87MG ATCC; details: in vivo, 0.75 h
[3] = Drug uptake in tumor in CD1 nude mouse xenografted with human U87MG cells at 7.4 MBq after 45 mins by PET imaging analysis; type: ADME, Neoplasm, U-87MG ATCC; details: in vivo, 0.75 h
[4] = biological target: Matrix metalloproteinase-9 (Homo sapiens, UniProt P14780); assay: Inhibition of MMP-9 (unknown origin) using Mca-Lys-Pro-Leu-Gly-Leu-Dap(Dnp)-Ala-Arg-NH2 as substrate after 4 hrs by fluorometric assay
Method in brief: (§1)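 Fluorogenic substrate added at 2 μM final. Fluorescence (ex 325/em 395 nm) read every 15 s for 20 min. Run in triplicate. IC50 from vi/v0 = 1/(1 + [I]/IC50); Ki also derived.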

[5] = biological target: Collagenase 3 (Homo sapiens, UniProt P45452); assay: Inhibition of MMP-13 (unknown origin) using Mca-Lys-Pro-Leu-Gly-Leu-Dap(Dnp)-Ala-Arg-NH2 as substrate after 4 hrs by fluorometric assay; method in brief: as §1
[6] = biological target: 72 kDa type IV collagenase (Homo sapiens, UniProt P08253); assay: Inhibition of MMP-2 (unknown origin) using Mca-Lys-Pro-Leu-Gly-Leu-Dap(Dnp)-Ala-Arg-NH2 as substrate after 4 hrs by fluorometric assay; method in brief: as §1
[7] = biological target: Stromelysin-1 (Homo sapiens, UniProt P08254); assay: Inhibition of MMP-3 (unknown origin) using Mca-Arg-Pro-Lys-Pro-Val-Glu-Nva-Trp-Arg-Lys-(Dnp)-NH2 as substrate after 4 hrs by fluorometric assay; method in brief: as §1
[8] = biological target: Macrophage metalloelastase (Homo sapiens, UniProt P39900); assay: Inhibition of MMP-12 (unknown origin) using Mca-Lys-Pro-Leu-Gly-Leu-Dap(Dnp)-Ala-Arg-NH2 as substrate after 4 hrs by fluorometric assay; method in brief: as §1
[9] = biological target: Matrix metalloproteinase-14 (Homo sapiens, UniProt P50281); assay: Inhibition of human recombinant MMP-14 catalytic domain using Mca-Lys-Pro-Leu-Gly-Leu-Dap(Dnp)-Ala-Arg-NH2 as substrate after 4 hrs by fluorometric assay; method in brief: as §1
[10] = biological target: T1, Interstitial collagenase (Homo sapiens, UniProt P03956); assay: Inhibition of MMP-1 (unknown origin) using Mca-Lys-Pro-Leu-Gly-Leu-Dap(Dnp)-Ala-Arg-NH2 as substrate after 4 hrs by fluorometric assay; method in brief: as §1
T1 sequence (P03956 whole entry): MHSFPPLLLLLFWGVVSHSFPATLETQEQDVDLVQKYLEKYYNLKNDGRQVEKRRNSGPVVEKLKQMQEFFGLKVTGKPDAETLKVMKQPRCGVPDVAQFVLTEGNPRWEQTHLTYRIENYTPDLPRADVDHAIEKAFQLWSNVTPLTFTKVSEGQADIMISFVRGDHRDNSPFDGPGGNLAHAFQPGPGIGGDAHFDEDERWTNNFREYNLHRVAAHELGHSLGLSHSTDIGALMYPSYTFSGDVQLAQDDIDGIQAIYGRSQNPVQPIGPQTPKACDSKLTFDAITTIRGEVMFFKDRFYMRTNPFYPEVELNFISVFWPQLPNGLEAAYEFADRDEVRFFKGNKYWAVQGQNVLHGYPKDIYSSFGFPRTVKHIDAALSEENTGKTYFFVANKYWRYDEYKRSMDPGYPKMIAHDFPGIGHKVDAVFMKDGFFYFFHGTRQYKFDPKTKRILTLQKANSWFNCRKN

[11] = test system: Mus musculus; assay: In vivo inhibition of MMP in CD1 nude mouse xenografted with human U87MG cells at 7.4 MBq after 100 mins by PET imaging analysis in presence of ilomastat; type: functional, organism-based; parameters: dose or concentration left out as unconfirmed; details: U-87MG ATCC, tested as the 18F-labelled form
Method in brief: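 U-87 MG xenografted female CD1 nude mice received ilomastat i.p. at 40–160 mg/kg, 30 min before iv tracer (~7.4 MBq). Static 30-min PET acquired 100 min post-injection. %ID/g measured over whole tumor, rim and core.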

[12] = test system: Mus musculus; assay: In vivo binding affinity to MMP-2 in human U87MG tumor xenografted in mouse assessed as MMP-2 level after 12 hrs by PET scanning followed by gelatin zymography; type: functional, organism-based; details: tested as the 18F-labelled form
Method in brief: (§2)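 Xenograft tumors excised within 12 h after PET, frozen at −80 °C, ground, and lysed in 1% Triton X-100. Supernatant run on 10% SDS-PAGE containing 0.1% gelatin. Gel renatured in 2.5% Triton X-100, then developed 24 h at 37 °C in 50 mM Tris-HCl pH 7.4, 10 mM CaCl2, 0.5 μM ZnCl2, and stained with Coomassie. MMP-2 read at 72 kDa, MMP-9 at 92 kDa.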

[13] = biological target: Albumin (Homo sapiens, UniProt P02768); assay: Binding affinity to human serum albumin by 19F NMR titration assay; type: ADME
Method in brief: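 19F NMR at 310.0 K; ligand at 1.0 mM final (dissolved in DMSO, brought to volume with PBS pH 7.4 containing 10% D2O), TFA as chemical-shift reference. Fatty-acid-free human serum albumin added stepwise (0.36 mM aliquots in PBS or solid) up to protein:ligand 3:1; scans raised from 64 to 16 384 along the titration.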

[14] = test system: Mus musculus; assay: In vivo binding affinity to MMP-9 in human U87MG tumor xenografted in mouse assessed as MMP-9 level after 12 hrs by PET scanning followed by gelatin zymography; type: functional, organism-based; details: tested as the 18F-labelled form; method in brief: as §2
[15] = test system: Mus musculus; assay: Biodistribution in CD1 nude mouse small intestine at 7.4 MBq, iv after 140 mins by PET imaging analysis; type: ADME, organism-based; details: in vivo
Method in brief: (§3)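 Healthy CD1 nude mice, 6–8 weeks, 2–3 per tracer, anesthetized with isoflurane. Tail-vein injection via catheter in PBS, with residual syringe dose checked. Dynamic PET from injection to 2.5 h, 3D EM reconstruction, no attenuation or scatter correction, phantom-calibrated. Manual ROIs on organs; decay-corrected uptake expressed as % ID/g.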

[16] = test system: Mus musculus; assay: Biodistribution in CD1 nude mouse small intestine at 7.4 MBq, iv after 10 mins by PET imaging analysis; type: ADME, organism-based; details: in vivo
Method in brief: (§4)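 Healthy CD1 nude mice, 6–8 weeks old (n = 2–3 per tracer), under isoflurane anesthesia. Tracer given by tail-vein catheter, ~7.4 MBq in 0.15–0.30 mL PBS. Dynamic PET from injection to 2.5 h. Organ ROIs drawn and counts calibrated against an [18F]fluoride phantom. Uptake decay-corrected and expressed as %ID/g.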

[17] = test system: Liver; assay: Biodistribution in CD1 nude mouse liver at 7.4 MBq, iv after 10 mins by PET imaging analysis; type: ADME, organism-based; details: in vivo; method in brief: as §4
[18] = test system: Liver; assay: Biodistribution in CD1 nude mouse liver at 7.4 MBq, iv after 45 mins by PET imaging analysis; type: ADME, organism-based; details: in vivo, 0.75 h; method in brief: as §3
[19] = Drug uptake in large tumor in CD1 nude mouse xenografted with human U87MG cells assessed as accumulation within the rim at 7.4 MBq after 100 mins by PET imaging analysis; type: ADME, Neoplasm, U-87MG ATCC; details: in vivo
[20] = Drug uptake in small tumor in CD1 nude mouse xenografted with human U87MG cells assessed as uniform distribution at 7.4 MBq after 100 mins by PET imaging analysis; type: ADME, Neoplasm, U-87MG ATCC; details: in vivo
[21] = Drug uptake in tumor in […] CD1 nude mouse xenografted with human U87MG cells after 10 mins by PET imaging analysis; type: ADME, organism-based, Neoplasm, U-87MG ATCC; details: read-out: Drug uptake
[22] = Drug uptake in tumor in CD1 nude mouse xenografted with human U87MG cells at 7.4 MBq after 100 mins by PET imaging analysis; type: ADME, Neoplasm, U-87MG ATCC; details: in vivo
[23] = Drug uptake in tumor in […] CD1 nude mouse xenografted with human U87MG cells after 100 mins by PET imaging analysis; type: ADME, organism-based, Neoplasm, U-87MG ATCC; details: in vivo

Sequence of Matrix metalloproteinase-9 (P14780 whole entry): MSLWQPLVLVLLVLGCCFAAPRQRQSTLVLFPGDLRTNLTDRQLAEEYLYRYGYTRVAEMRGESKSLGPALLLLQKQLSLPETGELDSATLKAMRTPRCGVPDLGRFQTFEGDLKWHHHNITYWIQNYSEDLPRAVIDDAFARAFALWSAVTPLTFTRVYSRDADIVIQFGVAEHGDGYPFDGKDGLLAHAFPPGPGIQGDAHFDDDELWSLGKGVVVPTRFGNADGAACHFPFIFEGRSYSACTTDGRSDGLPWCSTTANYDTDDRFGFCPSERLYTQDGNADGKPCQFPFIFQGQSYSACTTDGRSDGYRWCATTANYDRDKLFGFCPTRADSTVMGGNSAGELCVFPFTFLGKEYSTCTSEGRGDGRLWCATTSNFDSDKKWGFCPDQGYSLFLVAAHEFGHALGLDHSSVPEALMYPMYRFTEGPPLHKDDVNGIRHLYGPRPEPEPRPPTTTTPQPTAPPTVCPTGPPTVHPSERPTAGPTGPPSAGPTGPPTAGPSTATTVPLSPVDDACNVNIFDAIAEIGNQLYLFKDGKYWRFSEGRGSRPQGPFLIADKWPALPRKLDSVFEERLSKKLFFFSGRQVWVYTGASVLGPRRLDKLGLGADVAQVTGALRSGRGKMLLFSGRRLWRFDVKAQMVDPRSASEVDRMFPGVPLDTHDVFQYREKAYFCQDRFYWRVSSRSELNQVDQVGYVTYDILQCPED
Sequence of Macrophage metalloelastase (P39900 whole entry, the tested form may be a part): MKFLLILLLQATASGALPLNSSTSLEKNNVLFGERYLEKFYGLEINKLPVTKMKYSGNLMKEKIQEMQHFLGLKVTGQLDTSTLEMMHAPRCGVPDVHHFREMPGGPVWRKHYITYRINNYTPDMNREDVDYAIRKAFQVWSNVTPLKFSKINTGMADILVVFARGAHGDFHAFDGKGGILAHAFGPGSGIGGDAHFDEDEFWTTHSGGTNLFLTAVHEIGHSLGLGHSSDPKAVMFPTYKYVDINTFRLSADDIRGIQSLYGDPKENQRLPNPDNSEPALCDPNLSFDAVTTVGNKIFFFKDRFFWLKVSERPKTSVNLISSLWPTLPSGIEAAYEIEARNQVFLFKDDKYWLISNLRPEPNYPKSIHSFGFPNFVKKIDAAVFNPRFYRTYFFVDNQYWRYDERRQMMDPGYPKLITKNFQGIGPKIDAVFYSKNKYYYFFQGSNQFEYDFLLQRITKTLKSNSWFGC
Sequence of Stromelysin-1 (P08254 whole entry): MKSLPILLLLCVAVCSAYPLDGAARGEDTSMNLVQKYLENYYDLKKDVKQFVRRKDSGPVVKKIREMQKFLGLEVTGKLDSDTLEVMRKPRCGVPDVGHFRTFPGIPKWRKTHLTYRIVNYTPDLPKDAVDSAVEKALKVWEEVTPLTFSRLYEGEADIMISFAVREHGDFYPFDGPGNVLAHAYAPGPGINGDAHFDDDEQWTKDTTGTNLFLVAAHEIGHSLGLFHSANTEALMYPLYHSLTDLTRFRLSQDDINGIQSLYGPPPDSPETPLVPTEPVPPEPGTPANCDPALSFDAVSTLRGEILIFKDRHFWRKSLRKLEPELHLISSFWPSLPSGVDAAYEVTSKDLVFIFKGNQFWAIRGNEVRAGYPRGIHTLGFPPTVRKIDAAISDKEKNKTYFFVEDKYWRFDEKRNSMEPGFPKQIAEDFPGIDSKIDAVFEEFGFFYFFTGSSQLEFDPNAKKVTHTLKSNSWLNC
Sequence of 72 kDa type IV collagenase (P08253 whole entry): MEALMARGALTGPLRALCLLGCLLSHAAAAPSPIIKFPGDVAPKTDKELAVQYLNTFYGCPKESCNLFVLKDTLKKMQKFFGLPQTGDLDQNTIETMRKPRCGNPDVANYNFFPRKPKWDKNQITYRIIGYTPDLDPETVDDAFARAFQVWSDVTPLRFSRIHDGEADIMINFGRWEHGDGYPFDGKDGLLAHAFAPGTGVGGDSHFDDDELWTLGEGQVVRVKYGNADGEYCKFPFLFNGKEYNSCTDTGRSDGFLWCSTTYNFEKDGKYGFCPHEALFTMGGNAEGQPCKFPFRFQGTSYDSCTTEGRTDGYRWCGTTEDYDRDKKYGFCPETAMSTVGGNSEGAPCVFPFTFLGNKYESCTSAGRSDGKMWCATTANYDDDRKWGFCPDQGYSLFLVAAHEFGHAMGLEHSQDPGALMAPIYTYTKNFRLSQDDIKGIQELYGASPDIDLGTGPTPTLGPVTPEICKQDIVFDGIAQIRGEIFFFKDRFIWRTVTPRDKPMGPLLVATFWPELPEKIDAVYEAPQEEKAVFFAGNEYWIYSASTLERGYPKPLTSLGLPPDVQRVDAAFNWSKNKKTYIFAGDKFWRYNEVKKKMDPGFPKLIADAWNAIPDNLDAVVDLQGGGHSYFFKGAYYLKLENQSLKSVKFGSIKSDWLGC
Sequence of Albumin (P02768 whole entry): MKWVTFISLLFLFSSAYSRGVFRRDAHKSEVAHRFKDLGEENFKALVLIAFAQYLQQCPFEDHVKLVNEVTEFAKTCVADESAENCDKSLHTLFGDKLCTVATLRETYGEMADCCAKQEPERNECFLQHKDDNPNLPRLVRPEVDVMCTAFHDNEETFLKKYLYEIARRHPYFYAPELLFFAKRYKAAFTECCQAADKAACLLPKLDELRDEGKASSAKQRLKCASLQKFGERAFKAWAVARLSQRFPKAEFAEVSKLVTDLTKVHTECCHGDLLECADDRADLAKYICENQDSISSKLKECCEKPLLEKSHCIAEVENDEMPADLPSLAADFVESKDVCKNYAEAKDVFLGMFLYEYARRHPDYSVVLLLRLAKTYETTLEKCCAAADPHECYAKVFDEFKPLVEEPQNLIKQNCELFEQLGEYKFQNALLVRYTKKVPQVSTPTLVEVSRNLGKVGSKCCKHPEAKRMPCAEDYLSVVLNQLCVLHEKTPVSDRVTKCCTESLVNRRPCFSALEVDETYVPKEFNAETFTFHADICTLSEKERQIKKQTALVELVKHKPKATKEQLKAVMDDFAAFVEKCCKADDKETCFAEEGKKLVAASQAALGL

pIC50 [4]: 5.44
pIC50 [5]: 6.41
pIC50 [6]: 6.64
pIC50 [7]: 4.17
pIC50 [8]: 6.40
pIC50 [9]: 5.32
pIC50 [10]: 4.94
Structure (SMILES): O=C(O)Cc1ccccc1S(=O)(=O)c1ccc(-c2ccc(F)cc2)cc1

pIC50 [4]: 6.97
pIC50 [5]: 7.66
pIC50 [6]: 7.80
pIC50 [7]: 5.15
pIC50 [8]: 7.36
pIC50 [9]: 5.80
pKd [13]: 3.85
pIC50 [10]: 4.73
Structure (SMILES): O=C(O)Cc1ccccc1S(=O)(=O)c1ccc(-c2ccc(OCCF)cc2)cc1
inhibition [11]: Active
Activity [12]: Active
Activity [14]: Active

Drug uptake [19]: Active
Drug uptake [20]: Active
Drug uptake [15]: 13.1 % ID/g
Drug uptake [16]: 2.5 % ID/g
tissue uptake at 10 min [21]: 1.1 %ID/g
Drug uptake [22]: 1.4 % ID/g
Drug uptake [17]: 11.2 % ID/g
Drug uptake [18]: 8.5 % ID/g
Drug uptake [23]: 1.7 % ID/g
Structure (SMILES): O=C(O)Cc1ccccc1S(=O)(=O)c1ccc(-c2ccc(OCC[18F])cc2)cc1

More lines, now with the values behind:

Structure (SMILES): OC[C@H]1OC(O)[C@H]([18F])[C@@H](O)[C@@H]1O (some centres undefined) [FLUDEOXYGLUCOSE F 18]
Drug uptake [1]: Active
Drug uptake [2]: Active
Drug uptake [3]: 4.39 % ID/g

Structure (SMILES): O=C(O)Cc1ccccc1S(=O)(=O)c1ccc(-c2ccc(NC(=O)CF)cc2)cc1
pIC50 [4]: 5.82
pIC50 [5]: 6.66
pIC50 [6]: 7.21
pIC50 [7]: 5.17
pIC50 [8]: 6.30
pIC50 [9]: 5.34
pKd [13]: 5.00
pIC50 [10]: 5.21

Structure (SMILES): O=C(O)Cc1ccccc1S(=O)(=O)c1ccc(-c2ccc(NC(=O)C[18F])cc2)cc1
Drug uptake [15]: 12.4 % ID/g
Drug uptake [16]: 2.4 % ID/g
Drug uptake [17]: 11%
Drug uptake [18]: 6.1 % ID/g

Structure (SMILES): CC(C)(C)OC(=O)Cc1ccccc1S(=O)(=O)c1ccc(-c2ccc(OCC[18F])cc2)cc1
Drug uptake [16]: 4.1 % ID/g
Drug uptake [17]: 21.6 % ID/g
